{
  "source": "paper PMC3115796",
  "about": "(The Journal of Cell Biology, 2011)",
  "key": {"SLAIN2 in 3T3 cells": {"system": "SLAIN2 in 3T3 cells", "test": "siRNA knockdown in mouse 3T3 cells", "format": "cell-based", "conditions": "siRNA 5 nM, 72 h", "summary_of_the_method": "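Mouse Swiss 3T3 cells were cultured in 45% DME, 45% Ham's F10 and 10% FCS. Cells were blocked in interphase with 2 mM thymidine, added 1 d after transfection, for 2 d.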"}, "[1]": {"molecular_target": "T1, CLIPCG1 (first CAP-Gly domain of CLIP-170) (Homo sapiens, UniProt P30622)", "T1 sequence (P30622 56-128)": "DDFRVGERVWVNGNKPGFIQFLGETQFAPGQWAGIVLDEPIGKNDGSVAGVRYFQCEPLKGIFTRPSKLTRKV", "test": "ITC of SLAIN2c with first CAP-Gly domain of CLIP-170", "format": "binding"}, "[2]": {"molecular_target": "T2, CLIPCG2 (second CAP-Gly domain of CLIP-170) (Homo sapiens, UniProt P30622)", "T2 sequence (P30622 210-282)": "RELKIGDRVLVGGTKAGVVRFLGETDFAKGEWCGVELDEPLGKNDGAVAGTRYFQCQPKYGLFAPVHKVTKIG", "test": "ITC of SLAIN2c with second CAP-Gly domain of CLIP-170", "format": "binding"}, "[3]": {"molecular_target": "T3, CLIPCG12 (both CAP-Gly domains of CLIP-170) (Homo sapiens, UniProt P30622)", "T3 sequence (P30622 48-300)": "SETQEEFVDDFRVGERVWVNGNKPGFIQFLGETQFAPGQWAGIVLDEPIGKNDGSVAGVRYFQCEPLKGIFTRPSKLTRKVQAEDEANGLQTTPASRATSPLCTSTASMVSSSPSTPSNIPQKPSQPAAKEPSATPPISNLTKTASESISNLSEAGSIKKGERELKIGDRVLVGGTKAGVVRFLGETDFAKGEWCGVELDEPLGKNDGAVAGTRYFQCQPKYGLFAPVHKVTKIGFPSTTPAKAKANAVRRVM", "test": "ITC of SLAIN2c with double CAP-Gly construct of CLIP-170", "format": "binding"}, "[4]": {"system": "p150CG (CAP-Gly domain of dynactin large subunit p150^Glued)", "test": "ITC of SLAIN2c with CAP-Gly domain of p150Glued", "format": "binding, human", "conditions": "ITC in PBS, 25°C"}, "[5]": {"system": "SLAIN2 C terminus / full-length CLIP-170", "test": "GST-SLAIN2 pull-down of CLIPs and full-length CLIP-170", "format": "binding"}},
  "note": "“Also recorded” adds a separate entry of the source. Ends that are not written are not given here.",
  "data": [
    {"substance": "SLAIN2 siRNA#2: siRNA target sequence 5′-CUCUAUAGAUAGUGAGUUA-3′ (chemistry not given here)", "values": [
      {"measurement": "depletion of SLAIN2", "setting": "SLAIN2 in 3T3 cells", "result": "efficiently deplete SLAIN2"}
    ]},
    {"substance": "GSMKDDSWKDGCY-OH [SLAIN2c]", "values": [
      {"measurement": "Kd (in words)", "setting": "[1]; ITC", "result": "micromolar range"},
      {"measurement": "Kd (in words)", "setting": "[2]; ITC", "result": "micromolar range"},
      {"measurement": "Kd (in words)", "setting": "[3]", "result": "comparable"},
      {"measurement": "binding by ITC (in words)", "setting": "[4]", "result": "only very weak binding; also recorded: more weakly than the two CAP-Gly domains of CLIP-170"}
    ]},
    {"substance": "GFP–CLIP-115: full-length rat CLIP-115 [reference compound]", "values": [
      {"measurement": "association with SLAIN2 C terminus", "setting": "[5]", "result": "associated with the SLAIN2 C terminus"}
    ]},
    {"substance": "SLAIN2c-W576A (GSMKDDSAKDGCY)", "values": [
      {"measurement": "binding by ITC (in words)", "setting": "[1]; ITC in PBS, 25°C", "result": "abrogates binding"},
      {"measurement": "binding by ITC (in words)", "setting": "[2]; ITC in PBS, 25°C", "result": "abrogates binding"}
    ]}
  ]
}
